Tests used:
Cricetulus griseus [1] = organism: Cricetulus griseus; assay: Inhibition of AHAT-catalyzed transacylation of 4-aminoazobenzene
Outline: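 Partially purified hamster hepatic AHAT (2.5–3.75 mg protein) was preincubated 5 min with inhibitor (2.5 μmol in EtOH; 1 mM) before adding acyl-donor substrate (2.5 μmol) and 4-aminoazobenzene (0.375 μmol). The 2.5 mL mix held pyrophosphate pH 7, DTT and 1.15% KCl, at 37 °C in air. Stopped with TCA/EtOH; supernatant read spectrophotometrically (Booth). Percent inhibition vs control; three experiments in triplicate.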

Cricetulus griseus [2] = organism: Cricetulus griseus; assay: Percent inhibition against AHAT when compound 10 is used as substrate at 1 mM concentration
Outline: (§1)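 Partially purified hamster hepatic AHAT; 1 mM inhibitor (final) in ethanol was preincubated with enzyme for 5 min, then acyl donor (2.5 μmol) and 4-aminoazobenzene (0.375 μmol) were added. Mix: pyrophosphate buffer pH 7, DTT, KCl, 2.5 mL, 37 °C in air, read after 10 min. TCA-ethanol stop; spectrophotometric read-out of transacetylation. % inhibition vs control; three experiments in triplicate.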

Cricetulus griseus [3] = organism: Cricetulus griseus; assay: Percent inhibition against AHAT when compound 8 is used as substrate at 1 mM concentration; outline: as §1

| Compound | Transacetylation rate (Cricetulus griseus [1]) [nmol/min/mg] | inhibition (Cricetulus griseus [2]) [%] | inhibition (Cricetulus griseus [3]) [%] |
| --- | --- | --- | --- |
| CC(=O)Nc1ccc2c(c1O)Cc1ccccc1-2 | 0.11 |  |  |
| CC(=O)Nc1ccc(-c2ccccc2)cc1 | 0.27 |  |  |
| CC(=O)N(O)c1ccc(-c2ccccc2)cc1 | 13.3 |  |  |
| CCN1C(=O)C=CC1=O |  | 86 | 77 |
| CC(=O)Nc1ccc(-c2ccccc2)cc1O | 0.69 |  |  |
| CC(=O)Nc1cc2c(cc1O)-c1ccccc1C2 | 0.05 |  |  |
| O=C(CO)Nc1ccc2c(c1)Cc1ccccc1-2 | 0.02 |  |  |
| NC(=O)CI |  | 99 | 99 |
| p-Chloromercuribenzenesulfonate |  | 96 | 92 |
| O=C(CO)Nc1ccc(/C=C/c2ccccc2)cc1 | 0.18 |  |  |
| CC(=O)N(O)c1ccc2c(c1)Cc1ccccc1-2 | 19.3 |  |  |
| CC(=O)N(O)c1ccc(/C=C/c2ccccc2)cc1 | 9.73 |  |  |
| O=C(CO)Nc1ccc(-c2ccccc2)cc1 | 0.03 |  |  |

Source: ChEMBL document CHEMBL1122423, “N-arylhydroxamic acid N,O-acyltransferase. Positional requirements for the substrate hydroxyl group” (J Med Chem, 1983)
